Common to all, as to type: functional
One assay concerns Haemophilus influenzae. The assay is described as follows: In vitro antibacterial activity against DILL strain of Haemophilus influenzae. The method, boiled down: (§1)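 MIC determined by standard agar dilution; values in μg/mL.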
Assay [1] concerns Mus musculus. The assay is described as follows: Effective dose when administered subcutaneously in mice infected with Streptococcus pneumoniae ATCC 6303. The note with it: sc. In outline: (§2)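 Mice infected intraperitoneally with 1000 × LD₅₀ (S. aureus) or […] × LD₅₀ (S. pneumoniae). Compound given orally (po) or subcutaneously (sc) at 1 and 5 h post-infection. ED₅₀ expressed in mg/kg/day with 95% confidence interval.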

Assay [2] concerns Mus musculus. The assay is described as follows: Effective dose when administered orally in mice infected with Staphylococcus aureus NCTC-10649M. The note with it: po. The method, boiled down: as §2
Assay [3] has as its system Mus musculus. The assay is described as follows: Effective dose when administered orally in mice infected with Streptococcus pneumoniae ATCC 6303. The following applies: po. The method, boiled down: as §2
The test system of assay [4] is Mus musculus. The assay is described as follows: Effective dose when administered subcutaneously in mice infected with Staphylococcus aureus NCTC-10649M. The note with it: sc. The method, boiled down:
as §2

The subject of assay [5] is Staphylococcus aureus. The assay is described as follows: In vitro antibacterial activity against 6538P strain of Staphylococcus aureus. In outline:
as §1

The test system of assay [6] is Staphylococcus aureus. The assay is described as follows: In vitro antibacterial activity against A5177 strain of Staphylococcus aureus. The following applies: Staphylococcus aureus. In outline:
as §1

In assay [7] the test system is Staphylococcus aureus. The assay is described as follows: In vivo antibacterial activity in mice infected with Staphylococcus aureus NCTC-10649M.
Assay [8] relates to Streptococcus pneumoniae. The assay is described as follows: In vitro antibacterial activity against 5649 strain of Streptococcus pneumoniae. The following applies: Streptococcus pneumoniae. The method, boiled down: as §1
Assay [9] has as its system Streptococcus pneumoniae. The assay is described as follows: In vitro antibacterial activity against 5979 strain of Streptococcus pneumoniae. In outline: as §1
The test system of assay [10] is Streptococcus pyogenes. The assay is described as follows: In vitro antibacterial activity against 930 strain of Streptococcus pyogenes. The note with it: Streptococcus pyogenes. The method, boiled down:
as §1

The subject of assay [11] is Streptococcus pneumoniae. The assay is described as follows: In vitro antibacterial activity against ATCC 6303 strain of Streptococcus pneumoniae. The note with it: Streptococcus pneumoniae, ATCC 6303. The method, boiled down:
as §1

Assay [12] deals with Streptococcus pyogenes. The assay is described as follows: In vitro antibacterial activity against PIU 2548 strain of Streptococcus pyogenes. The method, boiled down: as §1
Assay [13] has as its system Streptococcus pneumoniae. The assay is described as follows: In vivo antibacterial activity in mice infected with Streptococcus pneumoniae ATCC 6303.
A short description of assay [14]: In vitro antibacterial activity against A-5278 strain of Staphylococcus aureus. The note with it: Staphylococcus aureus. The method, boiled down: as §1

These results are taken from ChEMBL document CHEMBL1131215, “Anhydrolide macrolides. 1. Synthesis and antibacterial activity of 2,3-anhydro-6-O-methyl 11,12-carbamate erythromycin A analogues” (1998).

In brackets after ≈: the same amount, converted by molar mass. A value given as a limit tells only on which side of the number the result lay.

Broadly, the ED50 is the midpoint of the dose-response relation. A low value points to an effect at a small dose. With `CC[C@H]1OC(=O)/C(C)=C/[C@H](C)[C@@H](O[C@@H]2O[C@H](C)C[C@H](N(C)C)[C@H]2O)[C@@](C)(OC)C[C@@H](C)C(=O)[C@H](C)[C@H]2N(CCc3ccc([N+](=O)[O-])cc3)C(=O)O[C@]12C`, the MIC was found to be 16 µg/mL (≈ 21.5 µM) against Haemophilus influenzae; 0.1 µg/mL (≈ 0.134 µM) against Staphylococcus aureus [5] (Staphylococcus aureus); 0.1 µg/mL (≈ 0.134 µM) against Staphylococcus aureus [6]; 0.1 µg/mL (≈ 0.134 µM) against Staphylococcus aureus [7]; 1 µg/mL (≈ 1.34 µM) in the assay with Streptococcus pneumoniae [8]; 64 µg/mL (≈ 85.8 µM) in the assay on Streptococcus pneumoniae [9]. Moreover, the MIC was 25 µg/mL (≈ 33.5 µM) with Streptococcus pyogenes [10]; 0.06 µg/mL (≈ 0.0804 µM) against Streptococcus pneumoniae [11]; 0.1 µg/mL (≈ 0.134 µM) with Streptococcus pyogenes [12] (Streptococcus pyogenes); 0.06 µg/mL (≈ 0.0804 µM) in the assay on Streptococcus pneumoniae [13]; 50 µg/mL (≈ 67 µM) in assay [14]. The ED50 is more than 8 mg/kg/day in the assay with Mus musculus [1], 50.1 mg/kg/day in the assay with Mus musculus [2], more than 20 mg/kg/day in the assay on Mus musculus [3] and more than 40 mg/kg/day with Mus musculus [4].

`CC[C@H]1OC(=O)/C(C)=C/[C@H](C)[C@@H](O[C@@H]2O[C@H](C)C[C@H](N(C)C)[C@H]2O)[C@@](C)(OC)C[C@@H](C)C(=O)[C@H](C)[C@H]2N(CC/C=C\c3ccc(Cl)cc3)C(=O)O[C@]12C`: the MIC in the assay with Haemophilus influenzae turned out to be 32 µg/mL (≈ 42 µM); in the assay with Staphylococcus aureus [5] (Staphylococcus aureus), 0.39 µg/mL (≈ 0.512 µM); in the assay on Streptococcus pneumoniae [8], 1 µg/mL (≈ 1.31 µM); against Streptococcus pneumoniae [9], 8 µg/mL (≈ 10.5 µM); against Streptococcus pyogenes [10], 3.1 µg/mL (≈ 4.07 µM); against Streptococcus pneumoniae [11], 0.12 µg/mL (≈ 0.158 µM). Moreover, the MIC was 0.2 µg/mL (≈ 0.263 µM) with Streptococcus pyogenes [12] (Streptococcus pyogenes) and 12.5 µg/mL (≈ 16.4 µM) in assay [14].

In the case of `CC[C@H]1OC(=O)/C(C)=C/[C@H](C)[C@@H](O[C@@H]2O[C@H](C)C[C@H](N(C)C)[C@H]2O)[C@@](C)(OC)C[C@@H](C)C2=NCCN3C(=O)O[C@@]1(C)[C@H]3[C@H]2C`, the MIC against Haemophilus influenzae came out at 16 µg/mL (≈ 25.7 µM); in the assay with Staphylococcus aureus [5] (Staphylococcus aureus), 0.78 µg/mL (≈ 1.25 µM); with Staphylococcus aureus [6], 0.78 µg/mL (≈ 1.25 µM); in the assay with Staphylococcus aureus [7] it was 0.05 µg/mL (≈ 0.0804 µM); in the assay with Streptococcus pneumoniae [8], 1 µg/mL (≈ 1.61 µM); in the assay with Streptococcus pneumoniae [11], 0.25 µg/mL (≈ 0.402 µM). For the same molecule, the MIC in the assay with Streptococcus pyogenes [12] (Streptococcus pyogenes) worked out at 0.2 µg/mL (≈ 0.322 µM); in the assay with Streptococcus pneumoniae [13], 0.25 µg/mL (≈ 0.402 µM). Moreover, the ED50 is 7.5 mg/kg/day with Mus musculus [1], 66.1 mg/kg/day in the assay with Mus musculus [2], 8 mg/kg/day in the assay with Mus musculus [3] and more than 40 mg/kg/day in the assay on Mus musculus [4].

As to `CC[C@H]1OC(=O)/C(C)=C/[C@H](C)[C@@H](O[C@@H]2O[C@H](C)C[C@H](N(C)C)[C@H]2O)[C@@](C)(OC)C[C@@H](C)C(=O)[C@H](C)[C@H]2N(CCc3ccc(C)cc3)C(=O)O[C@]12C`, the MIC turned out to be 16 µg/mL (≈ 22.4 µM) in the assay on Haemophilus influenzae; 0.39 µg/mL (≈ 0.545 µM) with Staphylococcus aureus [5] (Staphylococcus aureus); 0.39 µg/mL (≈ 0.545 µM) against Staphylococcus aureus [6]; 0.25 µg/mL (≈ 0.35 µM) against Streptococcus pneumoniae [8]; 16 µg/mL (≈ 22.4 µM) against Streptococcus pneumoniae [9]; 12.5 µg/mL (≈ 17.5 µM) against Streptococcus pyogenes [10]. In addition, the MIC in the assay on Streptococcus pneumoniae [11] came to 0.015 µg/mL (≈ 0.021 µM); with Streptococcus pyogenes [12] (Streptococcus pyogenes), 0.39 µg/mL (≈ 0.545 µM); in [14], 25 µg/mL (≈ 35 µM).

In the case of `CC[C@H]1OC(=O)[C@H](C)[C@@H](O[C@H]2C[C@@](C)(OC)[C@@H](O)[C@H](C)O2)[C@H](C)[C@@H](O[C@@H]2O[C@H](C)C[C@H](N(C)C)[C@H]2O)[C@](C)(OC)C[C@@H](C)C(=O)[C@H](C)[C@@H](O)[C@]1(C)O` [CLARITHROMYCIN], the MIC in the assay with Staphylococcus aureus [7] turned out to be 0.03 µg/mL (≈ 0.0401 µM); against Streptococcus pneumoniae [13], 0.004 µg/mL (≈ 0.00535 µM).

For the molecule `CC[C@H]1OC(=O)/C(C)=C/[C@H](C)[C@@H](O[C@@H]2O[C@H](C)C[C@H](N(C)C)[C@H]2O)[C@@](C)(OC)C[C@@H](C)C(=O)[C@H](C)[C@H]2N(CCc3cccc(C(F)(F)F)c3)C(=O)O[C@]12C`, the MIC in the assay with Haemophilus influenzae was determined as 32 µg/mL (≈ 41.6 µM); against Staphylococcus aureus [5] (Staphylococcus aureus) it was 0.39 µg/mL (≈ 0.507 µM); against Staphylococcus aureus [6] it was 0.78 µg/mL (≈ 1.01 µM); against Streptococcus pneumoniae [8] it was 1 µg/mL (≈ 1.3 µM); in the assay with Streptococcus pneumoniae [9], 16 µg/mL (≈ 20.8 µM); against Streptococcus pyogenes [10], 6.2 µg/mL (≈ 8.06 µM). Also, the figures for the MIC (against Streptococcus pneumoniae [11]; against Streptococcus pyogenes [12] (Streptococcus pyogenes); in assay [14]) were 0.125 µg/mL (≈ 0.163 µM), 0.78 µg/mL (≈ 1.01 µM) and 25 µg/mL (≈ 32.5 µM), respectively.

As to `CC[C@H]1OC(=O)/C(C)=C/[C@H](C)[C@@H](O[C@@H]2O[C@H](C)C[C@H](N(C)C)[C@H]2O)[C@@](C)(OC)C[C@@H](C)C(=O)[C@H](C)[C@H]2NC(=O)O[C@@]21C` (stereo in doubt; 6), the ED50 in the assay with Mus musculus [2] was 35.8 mg/kg/day; in the assay on Mus musculus [3], more than 40 mg/kg/day. The MIC in the assay on Staphylococcus aureus [5] stood at 1.56 µg/mL (≈ 2.61 µM); in the assay with Staphylococcus aureus [6], 0.78 µg/mL (≈ 1.31 µM); with Staphylococcus aureus [7] it was 1.56 µg/mL (≈ 2.61 µM); against Streptococcus pneumoniae [8], 0.5 µg/mL (≈ 0.838 µM); in the assay with Streptococcus pneumoniae [11] it was 0.25 µg/mL (≈ 0.419 µM); in the assay on Streptococcus pyogenes [12], 0.2 µg/mL (≈ 0.335 µM). In the assay with Streptococcus pneumoniae [13], this molecule had an MIC of 0.25 µg/mL (≈ 0.419 µM).
